This is an account of results in ChEMBL document CHEMBL1158613, “Novel trivalent anti-influenza reagent” (Bioorg Med Chem Lett, 2010).

Structures are written as SMILES. Active and inactive are the calls of the source. The rule behind the calls is not given here.

Series [1] can be described thus: Aqueous solubility of the compound. It counts as physicochemical. Conditions: buffer.
Series [2] deals with Influenza A virus. As to the kind of experiment: Antiviral activity against Influenza A/PR/8/1934 (H1N1) infected in MDCK cells assessed as of viral plaque formation at 4 degC relative to control. It counts as functional, A/Puerto Rico/8/1934(H1N1). The method in brief: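 Plaque reduction assay in MDCK cells infected with A/PR/8/1934 (H1N1), with compound at 400 μM during virus adsorption at 4 °C. Plaques were counted and expressed as a percentage of the virus-only control. Uninoculated cells served as the no-virus control. Single concentration only, with no dose range.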

Series [3] concerns Influenza A virus. As to the kind of experiment: Antiviral activity against Influenza A/PR/8/1934 (H1N1) infected in MDCK cells assessed as viral plaque formation at 35 degC relative to control. In kind it is functional, A/Puerto Rico/8/1934(H1N1). The method in brief:
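Plaque reduction assay in MDCK cells with A/PR/8/1934 (H1N1), with compound at 400 μM present during virus adsorption at 35 °C. The plaque count is given as a percentage of plaques in the virus-only control, and uninoculated cells were the blank. A single concentration was tested.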

Series [4] relates to Influenza A virus. Put plainly: Inhibition of Influenza A/PR/8/1934 (H1N1)-induced hemagglutinination of chicken RBC. It counts as functional, organism-based. As to conditions: A/Puerto Rico/8/1934(H1N1).

Consider `CC(=O)N[C@H]1[C@@H]([C@@H](O)[C@H](O)CO)O[C@](O[C@H]2[C@@H](O)[C@@H](CO)O[C@@H](O[C@H]3[C@@H](O)[C@@H](O)[C@H](OCCCCCCNC(=O)CCC(N)C(=O)NCCOCCOCCOc4ccc(C(c5ccc(OCCOCCOCCNC(=O)C(N)CCC(=O)NCCCCCCO[C@@H]6O[C@H](CO)[C@@H](O[C@@H]7O[C@H](CO)[C@H](O)[C@H](O[C@@]8(C(=O)O)C[C@H](O)[C@@H](NC(C)=O)[C@@H]([C@@H](O)[C@H](O)CO)O8)[C@H]7O)[C@@H](O)[C@H]6O)cc5)c5ccc(OCCOCCOCCNC(=O)C(N)CCC(=O)NCCCCCCO[C@@H]6O[C@H](CO)[C@@H](O[C@@H]7O[C@H](CO)[C@H](O)[C@H](O[C@@]8(C(=O)O)C[C@H](O)[C@@H](NC(C)=O)[C@@H]([C@@H](O)[C@H](O)CO)O8)[C@H]7O)[C@@H](O)[C@H]6O)cc5)cc4)O[C@@H]3CO)[C@@H]2O)(C(=O)O)C[C@@H]1O` (some centres undefined), for which, in series [1], the solubility entry is listed as “Soluble”. Moreover, the Activity in the series on Influenza A virus [2] is reported as 15.5%; in the series on Influenza A virus [3], 45.6%. The inhibition result in the series with Influenza A virus [4] was “inactive”.

Regarding `NC(CCC(=O)NCCCCCCO[C@@H]1O[C@H](CO)[C@@H](O[C@@H]2O[C@H](CO)[C@H](O)[C@H](O)[C@H]2O)[C@@H](O)[C@H]1O)C(=O)NCCOCCOCCOc1ccc(C(c2ccc(OCCOCCOCCNC(=O)C(N)CCC(=O)NCCCCCCO[C@@H]3O[C@H](CO)[C@@H](O[C@@H]4O[C@H](CO)[C@H](O)[C@H](O)[C@H]4O)[C@@H](O)[C@H]3O)cc2)c2ccc(OCCOCCOCCNC(=O)C(N)CCC(=O)NCCCCCCO[C@@H]3O[C@H](CO)[C@@H](O[C@@H]4O[C@H](CO)[C@H](O)[C@H](O)[C@H]4O)[C@@H](O)[C@H]3O)cc2)cc1` (some centres undefined), in series [1], the solubility entry was “Soluble”. Further, the results for the Activity in the series with Influenza A virus [2] and in the series with Influenza A virus [3] were 72.4% and 77.1%, respectively.

`NC(CCC(=O)NCCCCCCO[C@@H]1O[C@H](CO)[C@@H](O[C@@H]2O[C@H](CO)[C@H](O)[C@H](O)[C@H]2O)[C@@H](O)[C@H]1O)C(=O)NCCOCCOCCC(=O)Nc1ccc(C(c2ccc(NC(=O)CCOCCOCCNC(=O)C(N)CCC(=O)NCCCCCCO[C@@H]3O[C@H](CO)[C@@H](O[C@@H]4O[C@H](CO)[C@H](O)[C@H](O)[C@H]4O)[C@@H](O)[C@H]3O)cc2)c2ccc(NC(=O)CCOCCOCCNC(=O)C(N)CCC(=O)NCCCCCCO[C@@H]3O[C@H](CO)[C@@H](O[C@@H]4O[C@H](CO)[C@H](O)[C@H](O)[C@H]4O)[C@@H](O)[C@H]3O)cc2)cc1` (some centres undefined): in series [1], the solubility result is on record as “Soluble”. For the same compound, the Activity in the series with Influenza A virus [2] and in the series on Influenza A virus [3] was 100% each time.

Consider `CC(=O)N[C@H]1[C@@H]([C@@H](O)[C@H](O)CO)O[C@](O[C@H]2[C@@H](O)[C@@H](CO)O[C@@H](O[C@H]3[C@@H](O)[C@@H](O)[C@H](OCCCCCCNC(=O)CCC(N)C(=O)NCCOCCOCCC(=O)Nc4ccc(C(c5ccc(NC(=O)CCOCCOCCNC(=O)C(N)CCC(=O)NCCCCCCO[C@@H]6O[C@H](CO)[C@@H](O[C@@H]7O[C@H](CO)[C@H](O)[C@H](O[C@@]8(C(=O)O)C[C@H](O)[C@@H](NC(C)=O)[C@@H]([C@@H](O)[C@H](O)CO)O8)[C@H]7O)[C@@H](O)[C@H]6O)cc5)c5ccc(NC(=O)CCOCCOCCNC(=O)C(N)CCC(=O)NCCCCCCO[C@@H]6O[C@H](CO)[C@@H](O[C@@H]7O[C@H](CO)[C@H](O)[C@H](O[C@@]8(C(=O)O)C[C@H](O)[C@@H](NC(C)=O)[C@@H]([C@@H](O)[C@H](O)CO)O8)[C@H]7O)[C@@H](O)[C@H]6O)cc5)cc4)O[C@@H]3CO)[C@@H]2O)(C(=O)O)C[C@@H]1O` (some centres undefined), for which the solubility result in series [1] is “Soluble”. Also, the figures for the Activity in the series on Influenza A virus [2] and in the series on Influenza A virus [3] were 67.2% and 56.6%, respectively. Moreover, the inhibition entry in the series on Influenza A virus [4] is “inactive”.
